Laboratory results published in ChEMBL document CHEMBL4706489, “Hydrogen sulfide releasing oridonin derivatives induce apoptosis through extrinsic and intrinsic pathways” (Eur J Med Chem, 2020).

How the values were obtained:
[1] = test system: HepG2; assay: Induction of cell cycle arrest in human HepG2 cells assessed as accumulation at S phase at 1 uM after 48 hrs by propidium iodide staining based flow cytometric analysis (reference value: 33.22 to 33.58%); type: functional
[2] = test system: K562; assay: Induction of cell cycle arrest in human K562 cells assessed as accumulation at G1 phase at 2 uM after 48 hrs by propidium iodide staining based flow cytometric analysis (reference value: 43.24 to 43.37%); type: functional
[3] = test system: HepG2; assay: Induction of cell cycle arrest in human HepG2 cells assessed as accumulation at G2 phase at 2 uM after 48 hrs by propidium iodide staining based flow cytometric analysis (reference value: 16.48 to 16.97%); type: functional
[4] = test system: K562; assay: Induction of cell cycle arrest in human K562 cells assessed as accumulation at G1 phase at 0.5 uM after 48 hrs by propidium iodide staining based flow cytometric analysis (reference value: 43.24 to 43.37%); type: functional
[5] = test system: HepG2; assay: Antiproliferative activity against human HepG2 cells assessed as reduction in cell viability after 72 hrs by MTT assay; details: HepG2, 72 h
[6] = test system: HepG2; assay: Induction of cell cycle arrest in human HepG2 cells assessed as accumulation at G2 phase at 0.5 uM after 48 hrs by propidium iodide staining based flow cytometric analysis (reference value: 16.48 to 16.97%); type: functional
Outline: (§1)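 HepG2 cells were treated with 0, 0.50, 1.0 or 2.0 test agent for 48 h. Cells were washed in cold PBS and fixed in 70% ethanol at −20 °C overnight. DNA-content distribution was measured by flow cytometry. Mean ± SD, three independent experiments.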

[7] = test system: K562; assay: Induction of cell cycle arrest in human K562 cells assessed as accumulation at G2 phase at 1 uM after 48 hrs by propidium iodide staining based flow cytometric analysis (reference value: 10.96 to 12.03%); type: functional
[8] = Cytotoxicity against human PBMC cells assessed as cell viability after 72 hrs by MTT assay
[9] = test system: K562; assay: Induction of cell cycle arrest in human K562 cells assessed as accumulation at S phase at 2 uM after 48 hrs by propidium iodide staining based flow cytometric analysis (reference value: 44.73 to 45.96%); type: functional
[10] = test system: HepG2; assay: Induction of cell cycle arrest in human HepG2 cells assessed as accumulation at G1 phase at 1 uM after 48 hrs by propidium iodide staining based flow cytometric analysis (reference value: 49.46 to 50.3%); type: functional; outline: as §1
[11] = test system: B16; assay: Antiproliferative activity against mouse B16 cells assessed as reduction in cell viability after 72 hrs by MTT assay; details: B16, 72 h
[12] = test system: MCF7; assay: Antiproliferative activity against human MCF7 cells assessed as reduction in cell viability after 72 hrs by MTT assay; details: MCF7, 72 h
[13] = test system: HepG2; assay: Induction of cell cycle arrest in human HepG2 cells assessed as accumulation at G1 phase at 2 uM after 48 hrs by propidium iodide staining based flow cytometric analysis (reference value: 49.46 to 50.3%); type: functional; outline: as §1
[14] = test system: HepG2; assay: Induction of cell cycle arrest in human HepG2 cells assessed as accumulation at G2 phase at 1 uM after 48 hrs by propidium iodide staining based flow cytometric analysis (reference value: 16.48 to 16.97%); type: functional; outline: as §1
[15] = test system: K562; assay: Induction of cell cycle arrest in human K562 cells assessed as accumulation at S phase at 1 uM after 48 hrs by propidium iodide staining based flow cytometric analysis (reference value: 44.73 to 45.96%); type: functional
[16] = test system: K562; assay: Induction of cell cycle arrest in human K562 cells assessed as accumulation at G1 phase at 1 uM after 48 hrs by propidium iodide staining based flow cytometric analysis (reference value: 43.24 to 43.37%); type: functional
[17] = test system: K562; assay: Induction of cell cycle arrest in human K562 cells assessed as accumulation at G2 phase at 0.5 uM after 48 hrs by propidium iodide staining based flow cytometric analysis (reference value: 10.96 to 12.03%); type: functional
[18] = test system: HepG2; assay: Induction of cell cycle arrest in human HepG2 cells assessed as accumulation at S phase at 0.5 uM after 48 hrs by propidium iodide staining based flow cytometric analysis (reference value: 33.22 to 33.58%); type: functional
[19] = test system: K562; assay: Induction of cell cycle arrest in human K562 cells assessed as accumulation at S phase at 0.5 uM after 48 hrs by propidium iodide staining based flow cytometric analysis (reference value: 44.73 to 45.96%); type: functional
[20] = test system: K562; assay: Induction of cell cycle arrest in human K562 cells assessed as accumulation at G2 phase at 2 uM after 48 hrs by propidium iodide staining based flow cytometric analysis (reference value: 10.96 to 12.03%); type: functional
[21] = test system: HCT-116; assay: Antiproliferative activity against human HCT-116 cells assessed as reduction in cell viability after 72 hrs by MTT assay; details: HCT-116, 72 h
[22] = test system: L02; assay: Cytotoxicity against human L02 cells assessed as cell viability after 72 hrs by MTT assay; details: L02, 72 h
[23] = test system: HepG2; assay: Induction of cell cycle arrest in human HepG2 cells assessed as accumulation at G1 phase at 0.5 uM after 48 hrs by propidium iodide staining based flow cytometric analysis (reference value: 49.46 to 50.3%); type: functional; outline: as §1
[24] = test system: HepG2; assay: Induction of cell cycle arrest in human HepG2 cells assessed as accumulation at S phase at 2 uM after 48 hrs by propidium iodide staining based flow cytometric analysis (reference value: 33.22 to 33.58%); type: functional

For `C=C1C(=O)[C@]23[C@H](O)[C@H]1CC[C@H]2[C@@]12CO[C@]3(O)[C@@H](O)[C@@H]1C(C)(C)CC[C@@H]2O` [ORIDONIN], the Activity [1] was 27.54%, the Activity [2] was 60.6% and the Activity [3] was 5.8%. It also gave an Activity [4] of 46.09%, an IC50 [5] of 8.95 µM and an Activity [6] of 13.25%. For the same molecule, the Activity [7] was 5.79%, the IC50 [8] was over 50 µM and the Activity [9] was 32.78%. The Activity [10] was 61.88%, the IC50 [11] was 24.9 µM and the IC50 [12] was 13.8 µM. The Activity [13] was 68%, the Activity [14] was 10.54% and the Activity [15] was 38.54%. The Activity [16] was 55.67%, the Activity [17] was 9.81% and the Activity [18] was 29.64%. For the same molecule, the Activity [19] was 44.1%, the Activity [20] was 6.62% and the IC50 [21] was 11.7 µM. The IC50 [22] was 21.6 µM, the Activity [23] was 57.11% and the Activity [24] was 26.2%.
